# Laboratory results taken from paper PMC6606825 (Journal of Ginseng Research, 2018).
# Experiment: Pharmacokinetics of CK and its metabolite 20
# Format: in vivo, healthy Chinese volunteers
# In short: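 Healthy adults given one oral tablet dose fasting (overnight, or 10 h in a crossover food-effect arm); 30 subjects from the 100/200/400 mg groups were pooled with 24 from 200 mg fasting periods. Plasma was stored at −70°C, extracted with MTBE plus internal standards and assayed by LC-MS/MS. Cmax was observed and AUClast calculated by linear trapezoid, each divided by dose. The metabolite/parent ratio was also calculated. Genotyping used Sequenom MassARRAY, and log-transformed values were compared by one-way ANOVA.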
# [1] = ABCC4 rs1151471 CC, n = 2, mean (SD)
# [2] = ABCC4 rs2274406 TT (first line), mean (SD)
# [3] = ABCC4 rs2274406 TT (third line), mean (SD)
# [4] = ABCG2 rs2054576 AA (first line), mean (SD)
# [5] = ABCG2 rs2054576 AA (third line), mean (SD)
compound,measurement,setting,value
"CC(C)=CCC[C@](C)(O[C@@H]1O[C@H](CO)[C@@H](O)[C@H](O)[C@H]1O)[C@H]1CC[C@]2(C)[C@@H]1[C@H](O)C[C@@H]1[C@@]3(C)CC[C@H](O)C(C)(C)[C@@H]3CC[C@]12C [Ginsenoside compound K, 20-O-beta-D-glucopyranosyl-20(S)-protopanaxadiol]",dose-normalized exposure among the groups,"100, 200, 400 mg single-dose groups and food-effect trial, fasting",not significantly different
same,CK AUClast/D,"ABCB1 rs1045642 AA, mean (SD)",28.81 (11.93)
same,CK Cmax/D,"ABCB1 rs1045642 AA, mean (SD)",4.03 (1.47)
same,CK AUClast/D,"ABCB1 rs1045642 AG, mean (SD)",27.71 (15.58)
same,CK Cmax/D,"ABCB1 rs1045642 AG, mean (SD)",3.50 (1.91)
same,CK AUClast/D,"ABCB1 rs1045642 GG, mean (SD)",31.19 (22.91)
same,CK Cmax/D,"ABCB1 rs1045642 GG, mean (SD)",4.13 (2.82)
same,CK AUClast/D,"ABCB1 rs1128503 AA, mean (SD)",28.07 (15.30)
same,CK Cmax/D,"ABCB1 rs1128503 AA, mean (SD)",3.67 (1.80)
same,CK AUClast/D,"ABCB1 rs1128503 AG, mean (SD)",28.43 (20.03)
same,CK Cmax/D,"ABCB1 rs1128503 AG, mean (SD)",3.66 (2.34)
same,CK AUClast/D,"ABCB1 rs1128503 GG, mean (SD)",33.81 (17.43)
same,CK Cmax/D,"ABCB1 rs1128503 GG, mean (SD)",4.67 (3.44)
same,CK AUClast/D,"ABCB1 rs2032582 AA, mean (SD)",26.68 (12.71)
same,CK Cmax/D,"ABCB1 rs2032582 AA, mean (SD)",3.81 (2.02)
same,CK AUClast/D,"ABCB1 rs2032582 CA, mean (SD)",27.47 (15.11)
same,CK Cmax/D,"ABCB1 rs2032582 CA, mean (SD)",3.46 (1.72)
same,CK AUClast/D,"ABCB1 rs2032582 CC, mean (SD)",33.69 (25.60)
same,CK Cmax/D,"ABCB1 rs2032582 CC, mean (SD)",4.42 (3.14)
same,CK AUClast/D,"ABCC2 rs717620 CC, mean (SD)",31.60 (19.89)
same,CK Cmax/D,"ABCC2 rs717620 CC, mean (SD)",3.98 (2.30)
same,CK AUClast/D,"ABCC2 rs717620 CT, mean (SD)",25.18 (13.50)
same,CK Cmax/D,"ABCC2 rs717620 CT, mean (SD)",3.48 (2.01)
same,CK AUClast/D,"ABCC2 rs2273697 GA, mean (SD)",35.66 (26.59)
same,CK Cmax/D,"ABCC2 rs2273697 GA, mean (SD)",4.74 (3.23)
same,CK AUClast/D,"ABCC2 rs2273697 GG, mean (SD)",25.98 (12.06)
same,CK Cmax/D,"ABCC2 rs2273697 GG, mean (SD)",3.35 (1.44)
same,CK AUClast/D,"ABCC2 rs2756109 GG, mean (SD)",27.59 (12.16)
same,CK AUClast/D,"ABCC2 rs3740066 CC, mean (SD)",32.09 (20.46)
same,CK Cmax/D,"ABCC2 rs3740066 CC, mean (SD)",4.02 (2.37)
same,CK Cmax/D,"ABCC2 rs3740066 CT, mean (SD)",3.3 (1.87)
same,CK AUClast/D,"ABCC2 rs3740066 TT, n = 1",55.95 (—)
same,CK Cmax/D,"ABCC2 rs3740066 TT, n = 1",6.24 (—)
same,CK AUClast/D,"ABCC3 rs4148416 CC, mean (SD)",29.20 (18.77)
same,CK Cmax/D,"ABCC3 rs4148416 CC, mean (SD)",3.72 (2.07)
same,CK AUClast/D,"ABCC3 rs4148416 CT, mean (SD)",27.15 (14.29)
same,CK Cmax/D,"ABCC3 rs4148416 CT, mean (SD)",3.78 (2.53)
same,CK AUClast/D,"ABCC3 rs4793665 CT, mean (SD)",29.14 (12.55)
same,CK Cmax/D,"ABCC3 rs4793665 CT, mean (SD)",4.04 (2.17)
same,CK AUClast/D,"ABCC3 rs4793665 TT, mean (SD)",28.53 (18.94)
same,CK Cmax/D,"ABCC3 rs4793665 TT, mean (SD)",3.65 (2.19)
same,CK AUClast/D,"ABCC3 rs12051822 GA, mean (SD)",23.66 (11.90)
same,CK Cmax/D,"ABCC3 rs12051822 GA, mean (SD)",3.09 (1.13)
same,CK AUClast/D,"ABCC3 rs12051822 GG, mean (SD)",30.37 (18.95)
same,CK Cmax/D,"ABCC3 rs12051822 GG, mean (SD)",3.96 (2.39)
same,CK AUClast/D,[1],13.68 (2.21)
same,CK Cmax/D,[1],2.08 (0.39)
same,CK AUClast/D,"ABCC4 rs1151471 TC, mean (SD)",24.64 (13.71)
same,CK Cmax/D,"ABCC4 rs1151471 TC, mean (SD)",3.32 (2.06)
same,CK AUClast/D,"ABCC4 rs1151471 TT, mean (SD)",32.65 (19.80)
same,CK Cmax/D,"ABCC4 rs1151471 TT, mean (SD)",4.16 (2.32)
same,CK AUClast/D,"ABCC4 rs1189437 GG, n = 1",12.12 (−)
same,CK Cmax/D,"ABCC4 rs1189437 GG, n = 1",1.80 (−)
same,CK AUClast/D,"ABCC4 rs1189437 GT, mean (SD)",20.77 (9.40)
same,CK Cmax/D,"ABCC4 rs1189437 GT, mean (SD)",2.74 (1.29)
same,CK AUClast/D,"ABCC4 rs1189437 TT, mean (SD)",31.84 (19.14)
same,CK Cmax/D,"ABCC4 rs1189437 TT, mean (SD)",4.06 (2.19)
same,CK AUClast/D,"ABCC4 rs1751034 TC, mean (SD)",18.58 (7.25)
same,CK Cmax/D,"ABCC4 rs1751034 TC, mean (SD)",2.45 (0.95)
same,CK AUClast/D,"ABCC4 rs1751034 TT, mean (SD)",32.53 (18.96)
same,CK Cmax/D,"ABCC4 rs1751034 TT, mean (SD)",4.23 (2.32)
same,CK AUClast/D,"ABCC4 rs2274406 CT, mean (SD)",28.24 (19.96)
same,CK Cmax/D,"ABCC4 rs2274406 CT, mean (SD)",3.68 (2.42)
same,CK AUClast/D,[2],33.40 (14.80)
same,CK Cmax/D,[2],4.70 (2.25)
same,CK AUClast/D,[3],26.57 (13.77)
same,CK Cmax/D,[3],3.25 (1.32)
same,CK AUClast/D,"ABCC4 rs2274407 CA, mean (SD)",28.22 (13.76)
same,CK Cmax/D,"ABCC4 rs2274407 CA, mean (SD)",3.43 (1.35)
same,CK AUClast/D,"ABCC4 rs2274407 CC, mean (SD)",28.81 (18.82)
same,CK Cmax/D,"ABCC4 rs2274407 CC, mean (SD)",3.84 (2.38)
same,CK AUClast/D,"ABCC4 rs4148546 AA, mean (SD)",26.51 (15.61)
same,CK Cmax/D,"ABCC4 rs4148546 AA, mean (SD)",3.43 (1.93)
same,CK Cmax/D,"ABCC4 rs4148546 GA, mean (SD)",3.49 (1.91)
same,CK AUClast/D,"ABCC4 rs4148546 GG, mean (SD)",39.82 (26.88)
same,CK Cmax/D,"ABCC4 rs4148546 GG, mean (SD)",4.87 (2.88)
same,CK AUClast/D,"ABCC4 rs11568658 CC, mean (SD)",28.31 (19.56)
same,CK AUClast/D,[4],25.61 (12.77)
same,CK Cmax/D,[4],3.31 (1.53)
same,CK AUClast/D,[5],25.70 (13.01)
same,CK Cmax/D,[5],3.29 (1.35)
same,CK AUClast/D,"ABCG2 rs2054576 GA, mean (SD)",32.78 (22.38)
same,CK Cmax/D,"ABCG2 rs2054576 GA, mean (SD)",4.31 (2.78)
same,CK AUClast/D,"ABCG2 rs2231142 GG, mean (SD)",27.45 (13.31)
same,CK Cmax/D,"ABCG2 rs2231142 GG, mean (SD)",3.51 (1.56)
same,CK AUClast/D,"ABCG2 rs2231142 GT, mean (SD)",31.50 (23.56)
same,CK Cmax/D,"ABCG2 rs2231142 GT, mean (SD)",3.89 (2.60)
same,CK AUClast/D,"ABCG2 rs2231142 TT, mean (SD)",25.70 (13.01)
same,CK Cmax/D,"ABCG2 rs2231142 TT, mean (SD)",3.29 (1.35)
same,CK AUClast/D,"ABCG2 rs2231148 AA, mean (SD)",35.54 (21.89)
same,CK Cmax/D,"ABCG2 rs2231148 AA, mean (SD)",4.43 (2.92)
same,CK AUClast/D,"ABCG2 rs2231148 AT, mean (SD)",39.28 (26.36)
same,CK Cmax/D,"ABCG2 rs2231148 AT, mean (SD)",4.87 (3.24)
same,CK AUClast/D,"ABCG2 rs2231148 TT, mean (SD)",23.05 (8.91)
same,CK Cmax/D,"ABCG2 rs2231148 TT, mean (SD)",3.09 (1.18)
same,CK AUClast/D,"ABCG2 rs2725248 AA, mean (SD)",26.94 (18.76)
same,CK Cmax/D,"ABCG2 rs2725248 AA, mean (SD)",3.68 (2.42)
same,CK AUClast/D,"ABCG2 rs2725248 CA, mean (SD)",31.91 (15.94)
same,CK Cmax/D,"ABCG2 rs2725248 CA, mean (SD)",3.96 (1.89)
same,CK AUClast/D,"ABCG2 rs2725248 CC, mean (SD)",40.01 (16.71)
